The source made the active and inactive calls. The calls are words filed in the database; no cut-off is given here.
Experiments:
[1] = target: Serine/threonine-protein kinase Nek6 (Homo sapiens, UniProt Q9HC98); assay: Inhibition of NEK6 (unknown origin)
[2] = target: Cyclin-dependent kinase 1/cyclin B1 (Homo sapiens, UniProt P06493); assay: Inhibition of CDK1/Cyclin B1 (unknown origin); format: protein-complex assay
[3] = target: Cyclin-Y/Cyclin-dependent kinase 16 (Homo sapiens, UniProt Q00536); assay: Inhibition of PCTAIRE1/cyclinY (unknown origin); format: protein-complex assay
[4] = target: Glycogen synthase kinase-3 beta (Homo sapiens, UniProt P49841); assay: Inhibition of GSK3-beta (unknown origin)
[5] = tested on: MDA-MB-231; assay: Inhibition of NFkappaB activation in human MDA-MB-231 cells at 100 uM after 6 hrs by dual luciferase reporter gene assay relative to control; format: cell-based
In short: (§1)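 Cells were nucleofected with the pGL4.32 NF-κB-RE firefly luciferase and pGL4.74 TK-Renilla plasmids (3 µg, 10:1 ratio) and cultured for 24 h at 37 °C. Compound (10, 25, 50 or 100 µM) was then added for 6 h. Firefly luminescence was normalised to Renilla from the same sample and expressed as % of vehicle control. Means ± SD of three independent experiments.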

[6] = target: SRSF protein kinase 2 (Homo sapiens, UniProt P78362); assay: Inhibition of SRPK2 (unknown origin)
[7] = target: Platelet-derived growth factor receptor alpha (Homo sapiens, UniProt P16234); assay: Inhibition of wild-type PDGFR-alpha (unknown origin)
[8] = target: Maternal embryonic leucine zipper kinase (Homo sapiens, UniProt Q14680); assay: Inhibition of MELK (unknown origin)
[9] = target: Epidermal growth factor receptor (Homo sapiens, UniProt P00533); assay: Inhibition of wild-type EGFR (unknown origin)
[10] = target: Casein kinase II subunit alpha (Homo sapiens, UniProt P68400); assay: Inhibition of CK2-alpha1 (unknown origin)
[11] = target: Hepatocyte growth factor receptor (Homo sapiens, UniProt P08581); assay: Inhibition of wild-type MET (unknown origin)
Sequence of Hepatocyte growth factor receptor (P08581 whole entry): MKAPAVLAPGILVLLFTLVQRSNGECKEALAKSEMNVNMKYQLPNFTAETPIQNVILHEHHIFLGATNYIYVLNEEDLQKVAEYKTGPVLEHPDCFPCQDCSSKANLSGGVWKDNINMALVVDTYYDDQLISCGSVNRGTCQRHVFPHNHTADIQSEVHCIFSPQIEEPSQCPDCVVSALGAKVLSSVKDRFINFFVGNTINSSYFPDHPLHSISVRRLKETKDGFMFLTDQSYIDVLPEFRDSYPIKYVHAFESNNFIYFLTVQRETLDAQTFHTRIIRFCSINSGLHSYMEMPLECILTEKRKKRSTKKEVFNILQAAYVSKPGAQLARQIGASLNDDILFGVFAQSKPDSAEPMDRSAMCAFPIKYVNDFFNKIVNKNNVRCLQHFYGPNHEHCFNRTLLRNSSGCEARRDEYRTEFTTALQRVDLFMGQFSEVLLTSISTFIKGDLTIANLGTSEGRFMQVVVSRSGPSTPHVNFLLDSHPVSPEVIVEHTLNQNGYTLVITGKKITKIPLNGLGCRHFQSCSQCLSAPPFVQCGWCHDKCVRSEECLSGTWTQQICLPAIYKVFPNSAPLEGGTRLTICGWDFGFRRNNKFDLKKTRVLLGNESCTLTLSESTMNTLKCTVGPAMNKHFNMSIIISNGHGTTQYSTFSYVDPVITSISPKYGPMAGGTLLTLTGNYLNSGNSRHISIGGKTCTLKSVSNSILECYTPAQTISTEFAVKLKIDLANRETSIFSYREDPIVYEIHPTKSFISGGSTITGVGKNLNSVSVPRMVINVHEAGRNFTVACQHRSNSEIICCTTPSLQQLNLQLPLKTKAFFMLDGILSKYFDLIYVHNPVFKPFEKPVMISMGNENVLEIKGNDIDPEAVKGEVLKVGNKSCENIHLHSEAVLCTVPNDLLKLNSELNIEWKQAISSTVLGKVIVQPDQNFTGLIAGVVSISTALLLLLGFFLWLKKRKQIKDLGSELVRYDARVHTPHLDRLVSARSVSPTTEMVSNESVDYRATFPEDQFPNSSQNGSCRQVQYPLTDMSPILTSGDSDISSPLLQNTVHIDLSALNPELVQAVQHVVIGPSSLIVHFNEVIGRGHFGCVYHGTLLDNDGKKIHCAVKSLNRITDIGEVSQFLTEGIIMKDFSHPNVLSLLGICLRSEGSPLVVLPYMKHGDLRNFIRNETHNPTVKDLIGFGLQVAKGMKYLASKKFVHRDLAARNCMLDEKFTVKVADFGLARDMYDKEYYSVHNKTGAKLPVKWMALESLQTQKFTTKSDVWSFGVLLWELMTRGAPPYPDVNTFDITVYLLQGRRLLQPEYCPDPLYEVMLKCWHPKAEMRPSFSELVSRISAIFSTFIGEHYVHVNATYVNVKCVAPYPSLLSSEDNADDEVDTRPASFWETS

[12] = target: Mitogen-activated protein kinase 14 (Homo sapiens, UniProt Q16539); assay: Inhibition of p38-alpha (unknown origin)
Sequence of Mitogen-activated protein kinase 14 (Q16539 whole entry): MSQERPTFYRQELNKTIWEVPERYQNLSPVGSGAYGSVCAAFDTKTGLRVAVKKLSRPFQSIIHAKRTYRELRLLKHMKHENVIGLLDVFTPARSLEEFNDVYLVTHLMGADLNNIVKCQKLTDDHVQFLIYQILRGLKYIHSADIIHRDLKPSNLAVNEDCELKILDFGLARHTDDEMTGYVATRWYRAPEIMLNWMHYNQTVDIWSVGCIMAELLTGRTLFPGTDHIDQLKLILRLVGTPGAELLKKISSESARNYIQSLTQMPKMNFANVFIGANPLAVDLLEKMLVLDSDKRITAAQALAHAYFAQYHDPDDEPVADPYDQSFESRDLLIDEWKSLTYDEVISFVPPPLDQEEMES

[13] = target: Serine/threonine-protein kinase TAO2 (Homo sapiens, UniProt Q9UL54); assay: Inhibition of TAOK2 (unknown origin)
[14] = target: Dual specificity protein kinase CLK1 (Homo sapiens, UniProt P49759); assay: Inhibition of CLK1 (unknown origin)
[15] = Octanol/phosphate buffered saline partition coefficient, log D of the compound at pH 7.4; format: physicochemical
[16] = target: Mitogen-activated protein kinase 1 (Homo sapiens, UniProt P28482); assay: Inhibition of ERK2 (unknown origin)
[17] = Cytotoxicity against human SKBR3 cells assessed as cell viability at 100 uM after 6 hrs by CellTiter Glo luminescent assay relative to control; format: cell-based, SK-BR-3; conditions: read-out: Activity
In short: (§2)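 Cells seeded at 5 x 10^3 per well and exposed for 6 h to the compound (10, 25, 50 or 100 µM) or to DMSO vehicle. Viability was read as intracellular ATP by CellTiter Glo luminescence.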

[18] = target: Serine/threonine-protein kinase PAK 1 (Homo sapiens, UniProt Q13153); assay: Inhibition of PAK1 (unknown origin)
Sequence of Serine/threonine-protein kinase PAK 1 (Q13153 whole entry, the tested form may be a part): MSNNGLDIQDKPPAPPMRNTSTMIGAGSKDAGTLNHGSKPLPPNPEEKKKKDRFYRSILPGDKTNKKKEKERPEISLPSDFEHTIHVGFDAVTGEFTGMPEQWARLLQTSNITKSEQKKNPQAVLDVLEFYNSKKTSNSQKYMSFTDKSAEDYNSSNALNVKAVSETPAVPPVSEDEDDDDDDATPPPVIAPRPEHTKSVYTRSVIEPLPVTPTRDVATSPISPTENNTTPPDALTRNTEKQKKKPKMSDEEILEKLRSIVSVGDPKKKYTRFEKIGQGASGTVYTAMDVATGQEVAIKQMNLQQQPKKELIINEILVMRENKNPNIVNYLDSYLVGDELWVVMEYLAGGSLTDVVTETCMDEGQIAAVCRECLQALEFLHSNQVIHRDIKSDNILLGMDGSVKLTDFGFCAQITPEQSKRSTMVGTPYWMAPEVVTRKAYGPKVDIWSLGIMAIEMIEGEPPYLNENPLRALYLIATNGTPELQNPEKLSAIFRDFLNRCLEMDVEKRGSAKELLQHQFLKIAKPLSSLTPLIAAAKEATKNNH

[19] = species on record: Mus musculus; assay: Inhibition of mouse NIK kinase domain V480L mutant
[20] = Cytotoxicity against human MDA-MB-231 cells assessed as cell viability at 100 uM after 6 hrs by CellTiter Glo luminescent assay relative to control; format: cell-based; conditions: read-out: Activity; in short: as §2
[21] = target: Mitogen-activated protein kinase kinase kinase 14 (Homo sapiens, UniProt Q99558); assay: Inhibition of NIK-induced NFkappaB activation in human EJM cells at 25 uM after 6 hrs by dual luciferase reporter gene assay relative to control; format: cell-based; in short: as §1
Sequence of Mitogen-activated protein kinase kinase kinase 14 (Q99558 whole entry, looked up): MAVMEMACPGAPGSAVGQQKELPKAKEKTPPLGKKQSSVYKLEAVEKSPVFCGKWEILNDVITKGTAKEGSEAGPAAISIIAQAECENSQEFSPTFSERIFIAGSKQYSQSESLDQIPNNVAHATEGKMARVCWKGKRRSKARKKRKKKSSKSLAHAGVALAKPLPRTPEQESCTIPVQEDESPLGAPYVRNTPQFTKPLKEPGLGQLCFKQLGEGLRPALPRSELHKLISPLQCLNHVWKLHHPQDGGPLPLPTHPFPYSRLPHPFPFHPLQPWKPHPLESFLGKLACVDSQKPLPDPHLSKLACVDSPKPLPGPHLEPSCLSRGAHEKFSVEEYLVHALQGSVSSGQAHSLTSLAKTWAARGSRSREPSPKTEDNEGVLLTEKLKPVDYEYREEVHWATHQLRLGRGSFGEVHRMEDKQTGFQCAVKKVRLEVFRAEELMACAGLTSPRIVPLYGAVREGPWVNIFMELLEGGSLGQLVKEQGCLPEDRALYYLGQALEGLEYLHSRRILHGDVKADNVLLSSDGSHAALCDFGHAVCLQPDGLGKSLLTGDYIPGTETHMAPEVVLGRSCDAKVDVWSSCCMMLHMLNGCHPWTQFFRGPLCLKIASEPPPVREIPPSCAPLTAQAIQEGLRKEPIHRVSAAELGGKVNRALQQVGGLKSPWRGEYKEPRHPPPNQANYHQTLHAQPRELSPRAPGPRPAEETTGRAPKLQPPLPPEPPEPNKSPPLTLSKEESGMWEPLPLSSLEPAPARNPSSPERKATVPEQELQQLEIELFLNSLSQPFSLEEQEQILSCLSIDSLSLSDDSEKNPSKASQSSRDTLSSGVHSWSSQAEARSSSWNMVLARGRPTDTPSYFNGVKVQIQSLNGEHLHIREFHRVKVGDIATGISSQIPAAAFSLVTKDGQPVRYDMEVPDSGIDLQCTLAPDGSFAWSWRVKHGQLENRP

[22] = target: Fibroblast growth factor receptor 1 (Homo sapiens, UniProt P11362); assay: Inhibition of wild-type FGFR1 (unknown origin)
Sequence of Fibroblast growth factor receptor 1 (P11362 whole entry): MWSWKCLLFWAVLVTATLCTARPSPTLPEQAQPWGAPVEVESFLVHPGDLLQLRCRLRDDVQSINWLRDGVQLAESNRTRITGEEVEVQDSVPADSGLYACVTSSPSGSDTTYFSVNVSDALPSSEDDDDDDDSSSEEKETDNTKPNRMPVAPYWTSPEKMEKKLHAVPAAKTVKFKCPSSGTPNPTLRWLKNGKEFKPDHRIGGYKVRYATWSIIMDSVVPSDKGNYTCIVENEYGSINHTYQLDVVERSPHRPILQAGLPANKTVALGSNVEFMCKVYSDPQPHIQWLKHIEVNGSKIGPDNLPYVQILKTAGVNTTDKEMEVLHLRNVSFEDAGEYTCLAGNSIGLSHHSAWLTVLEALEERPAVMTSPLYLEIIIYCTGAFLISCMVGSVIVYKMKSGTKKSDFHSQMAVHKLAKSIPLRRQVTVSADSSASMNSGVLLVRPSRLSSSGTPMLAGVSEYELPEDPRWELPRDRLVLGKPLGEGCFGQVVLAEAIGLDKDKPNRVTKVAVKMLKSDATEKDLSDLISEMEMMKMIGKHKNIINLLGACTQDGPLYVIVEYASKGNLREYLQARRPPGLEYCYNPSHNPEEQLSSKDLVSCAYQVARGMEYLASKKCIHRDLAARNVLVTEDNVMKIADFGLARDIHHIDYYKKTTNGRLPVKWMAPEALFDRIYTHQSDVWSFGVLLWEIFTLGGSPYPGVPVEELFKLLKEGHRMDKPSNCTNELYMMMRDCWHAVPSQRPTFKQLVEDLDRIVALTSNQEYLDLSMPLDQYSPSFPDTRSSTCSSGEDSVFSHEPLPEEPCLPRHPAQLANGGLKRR

[23] = Stability in human liver microsomes at 1 uM in presence of NADPH cofactor; format: ADME, microsome; conditions: read-out: Stability
[24] = target: Tyrosine-protein kinase receptor UFO (Homo sapiens, UniProt P30530); assay: Inhibition of AXL (unknown origin)
[25] = Stability in human liver microsomes at 1 uM in absence of NADPH cofactor; format: ADME, microsome
[26] = target: Receptor-type tyrosine-protein kinase FLT3 (Homo sapiens, UniProt P36888); assay: Inhibition of wild-type FLT3 (unknown origin)
[27] = target: Dual specificity mitogen-activated protein kinase kinase 1 (Homo sapiens, UniProt Q02750); assay: Inhibition of wild-type MEK1 (unknown origin)
[28] = target: Serine/threonine-protein kinase pim-1 (Homo sapiens, UniProt P11309); assay: Inhibition of PIM1 (unknown origin)
[29] = target: Tyrosine-protein kinase CSK (Homo sapiens, UniProt P41240); assay: Inhibition of CSK (unknown origin)
Sequence of Tyrosine-protein kinase CSK (P41240 whole entry): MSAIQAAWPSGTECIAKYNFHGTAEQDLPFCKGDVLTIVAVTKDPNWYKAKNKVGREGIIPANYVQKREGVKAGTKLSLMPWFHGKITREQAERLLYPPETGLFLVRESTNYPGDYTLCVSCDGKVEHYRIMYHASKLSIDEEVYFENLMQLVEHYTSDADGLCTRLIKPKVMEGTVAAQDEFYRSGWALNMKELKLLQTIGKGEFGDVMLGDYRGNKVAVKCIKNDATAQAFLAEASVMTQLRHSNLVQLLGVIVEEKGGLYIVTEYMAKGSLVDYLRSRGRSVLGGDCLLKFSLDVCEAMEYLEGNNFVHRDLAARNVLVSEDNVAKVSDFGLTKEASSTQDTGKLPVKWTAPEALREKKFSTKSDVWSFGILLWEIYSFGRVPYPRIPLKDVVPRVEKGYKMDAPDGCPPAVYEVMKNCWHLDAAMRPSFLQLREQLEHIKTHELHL

[30] = target: Interleukin-1 receptor-associated kinase 4 (Homo sapiens, UniProt Q9NWZ3); assay: Inhibition of untagged IRAK4 (unknown origin)
[31] = target: 3-phosphoinositide-dependent protein kinase 1 (Homo sapiens, UniProt O15530); assay: Inhibition of PDK1 (unknown origin)
[32] = target: Homeodomain-interacting protein kinase 1 (Homo sapiens, UniProt Q86Z02); assay: Inhibition of HIPK1 (unknown origin)
[33] = target: Mitogen-activated protein kinase kinase kinase kinase 2 (Homo sapiens, UniProt Q12851); assay: Inhibition of MAP4K2 (unknown origin)
[34] = target: Proto-oncogene tyrosine-protein kinase Src (Homo sapiens, UniProt P12931); assay: Inhibition of GST/His-tagged SRC (unknown origin)
Sequence of Proto-oncogene tyrosine-protein kinase Src (P12931 2-536 limits assumed): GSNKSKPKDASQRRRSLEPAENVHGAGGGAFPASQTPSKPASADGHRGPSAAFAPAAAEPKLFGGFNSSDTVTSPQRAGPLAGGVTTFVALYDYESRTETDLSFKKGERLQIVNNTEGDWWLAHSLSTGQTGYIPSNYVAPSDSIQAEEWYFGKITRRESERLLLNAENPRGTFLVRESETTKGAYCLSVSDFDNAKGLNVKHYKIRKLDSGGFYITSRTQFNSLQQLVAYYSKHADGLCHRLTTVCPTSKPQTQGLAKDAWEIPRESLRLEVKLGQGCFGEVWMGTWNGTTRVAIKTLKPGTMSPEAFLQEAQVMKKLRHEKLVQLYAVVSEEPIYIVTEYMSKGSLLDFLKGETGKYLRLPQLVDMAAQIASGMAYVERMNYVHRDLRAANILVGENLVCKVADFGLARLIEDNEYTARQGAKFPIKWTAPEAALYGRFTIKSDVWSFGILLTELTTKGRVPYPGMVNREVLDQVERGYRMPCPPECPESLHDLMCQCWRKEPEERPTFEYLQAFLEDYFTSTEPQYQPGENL

[35] = target: 5'-AMP-activated protein kinase catalytic subunit alpha-1 (Homo sapiens, UniProt Q13131); assay: Inhibition of AMPK alpha1 (unknown origin) (1 to 550 residues)
[36] = species on record: Homo sapiens; assay: Inhibition of NFkappaB activation in human SKBR3 cells at 100 uM after 6 hrs by dual luciferase reporter gene assay relative to control; format: cell-based; in short: as §1

## CC(=O)n1nc(C)c(-c2ccc(Cl)c(Cl)c2)c1N
[1]
  IC50: > 100 µM
[2]
  IC50: > 100 µM
[3]
  IC50: > 100 µM
[4]
  IC50: > 100 µM
[5]
  inhibition: -0.77%
[6]
  IC50: > 100 µM
[7]
  IC50: > 100 µM
[8]
  IC50: > 100 µM
[9]
  IC50: > 100 µM
[10]
  IC50: > 100 µM
[11]
  IC50: > 100 µM
[12]
  IC50: > 100 µM
[13]
  IC50: > 100 µM
[14]
  IC50: > 100 µM
[15]
  logD: 4.09
[16]
  IC50: > 100 µM
[17]
  viability at 6 h, 100 µM: ≥ 80%
[18]
  IC50: > 100 µM
[19]
  inhibition: inactive
[20]
  viability at 6 h, 100 µM: ≥ 80%
[21]
  inhibition: 83.4%
[22]
  IC50: > 100 µM
[23]
  remaining at 1 µM: 1%
[24]
  IC50: > 100 µM
[25]
  Stability: Unstable
[26]
  IC50: > 100 µM
[27]
  IC50: > 100 µM
[28]
  IC50: > 100 µM
[29]
  IC50: > 100 µM
[30]
  IC50: > 100 µM
[31]
  IC50: > 100 µM
[32]
  IC50: > 100 µM
[33]
  IC50: > 100 µM
[34]
  IC50: > 100 µM
[35]
  IC50: > 100 µM
[36]
  inhibition: 3.9%

Reference: ChEMBL document CHEMBL4257503, “N-Acetyl-3-aminopyrazoles block the non-canonical NF-kB cascade by selectively inhibiting NIK” (Medchemcomm, 2018)
